Drawing on ChEMBL document CHEMBL3272270, “Potential antitumor agents. 23. 4'-(9-Acridinylamino)alkanesulfonanilide congeners bearing hydrophilic functionality” (J Med Chem, 1977), this text covers Rm, ILS and Activity for 20 compounds.

Series [1] is described as follows: Retardation factor, Rm of the compound by reversed phase partition chromatography. Type of series: physicochemical.
Series [2] deals with L1210. Put plainly: Antileukemic activity against ip implanted mouse L1210 cells in C3H/DBA2 F1 hybrid hybrid mouse assessed as increase life span treated ip after 24 hrs after tumor inoculation and continued for 5 days. Type of series: functional. In outline:
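10^5 L1210 cells implanted ip in 18.5-22.5-g C3H/DBA2 F1 hybrid mice. Drug given ip from 24 h after inoculation, continuing for 5 days, each dose in 0.2 mL. Dose levels spaced at 0.18 log intervals, six mice per dose, one control group per six test groups. Read-out is life extension; 50-day survivors counted as cures.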

Series [3] relates to Mus musculus. Put plainly: Toxicity in sc implanted mouse L1210 cells allografted C3H/DBA2 F1 hybrid hybrid mouse assessed as optimum dose required to increase life span treated ip after 24 hrs after tumor inoculation and continued for 5 days. Type of series: organism-based. The following applies: in vivo. In outline:
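10^5 L1210 cells implanted sc above the right axilla in 18.5-22.5-g C3H/DBA2 F1 hybrid mice. Ip dosing (0.2 mL per dose) ran daily for 5 days from 24 h. Dilution series at 0.18 log intervals, with the median dose set at the earlier ip L1210 optimum. Six mice per dose, one control group per six test groups. Tests were repeated until the highest dose was toxic and the lowest clearly suboptimal.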

The structures appear in SMILES notation.

Broadly, the ILS is how much longer treated animals lived than controls. In series [1], `O=[N+]([O-])c1ccc2c(Nc3ccc(N4CCNCC4)cc3)c3ccccc3nc2c1` gave a Rm of -0.81. In addition, the ILS in series [2] was above 25%. The Activity in series [3] was 15 mg/kg.
In the case of `Br.CS(=O)(=O)N(CC(O)CO)c1ccc(Nc2c3ccccc3nc3ccccc23)cc1` (stereo not given), the Rm in series [1] was -0.03. The increase in lifespan (ILS) in series [2] is above 25%. Further, in series [3], the Activity was 65 mg/kg.
Compound `COc1ccc(Nc2c3ccccc3nc3cc([N+](=O)[O-])ccc23)cc1.Cl` gave a Rm in series [1] of 0.49. Besides, the ILS in series [2] worked out at 33%. In series [3], the Activity came to 90 mg/kg.
`COc1ccc(Nc2c3ccccc3nc3cc(N)ccc23)cc1.Cl` yielded a Rm in series [1] of 0.31. For the same compound, the ILS in series [2] was determined as 66%. In addition, the Activity in series [3] was determined as 15 mg/kg.
In the same order, the values of `Br.CN1CCN(c2ccc(Nc3c4ccccc4nc4cc([N+](=O)[O-])ccc34)cc2)CC1` are -0.78, above 25% and 60 mg/kg.
With `Br.c1ccc2c(Nc3ccc(N4CCNCC4)cc3)c3ccccc3nc2c1`, the Rm in series [1] was -0.8. Besides, in series [2], the increase in life span (ILS) was above 25%. For the same compound, in series [3], the Activity worked out at 15 mg/kg.
Consider `Br.CN1CCN(c2ccc(Nc3c4ccccc4nc4ccccc34)cc2)CC1`, for which the Rm in series [1] is reported as -0.68. The ILS in series [2] is above 25%. The Activity in series [3] was 50 mg/kg.
In turn, `CC(=O)N1CCN(c2ccc(Nc3c4ccccc4nc4ccccc34)cc2)CC1.Cl` gave a Rm in series [1] of 0.23. Besides, in series [2], the ILS stood at 81%. The Activity in series [3] came out at 75 mg/kg.
`CS(=O)(=O)N1CCN(c2ccc(Nc3c4ccccc4nc4ccccc34)cc2)CC1.Cl`: the Rm in series [1] is 0.21. Moreover, the ILS in series [2] stood at 69%. The Activity in series [3] stood at 200 mg/kg.
For the compound `Cl.NC(=O)N1CCN(c2ccc(Nc3c4ccccc4nc4ccccc34)cc2)CC1`, in series [1], the Rm was -0.11. Besides, in series [2], the ILS is listed as 78%. For the same compound, in series [3], the Activity was determined as 37 mg/kg.
In turn, `CCOC(=O)NNc1ccc(Nc2c3ccccc3nc3ccccc23)cc1.Cl` yielded a Rm in series [1] of 0.41. The increase in lifespan (ILS) in series [2] was determined as 67%. Besides, the Activity in series [3] turned out to be 25 mg/kg.
Take `CNC(=O)Nc1ccc(Nc2c3ccccc3nc3ccccc23)c(OC)c1.Cl`: the Rm in series [1] stood at 0.51. Moreover, the ILS in series [2] is recorded as 72%. Further, the Activity in series [3] was 50 mg/kg.
In series [1], `CCOC(=O)N1CCN(C(=O)Nc2ccc(Nc3c4ccccc4nc4ccccc34)cc2)CC1.Cl` returned a Rm of 0.59. Further, in series [2], the ILS came to 29%. In addition, in series [3], the Activity turned out to be 50 mg/kg.
In the case of `COC(=O)NNC(=O)Nc1ccc(Nc2c3ccccc3nc3ccccc23)cc1.Cl`, the Rm in series [1] was -0.04. Moreover, in series [2], the ILS is listed as 67%. In addition, the Activity in series [3] was above 500 mg/kg.
On the same counts, the results for `COC(=O)NCCS(=O)(=O)Nc1ccc(Nc2c3ccccc3nc3ccccc23)cc1.Cl` are 0.24, 67% and above 500 mg/kg.
As to `CS(=O)(=O)NCCS(=O)(=O)Nc1ccc(Nc2c3ccccc3nc3ccccc23)cc1.Cl`, in series [1], the Rm is reported as -0.14. Moreover, the ILS in series [2] is 33%. In addition, the Activity in series [3] turned out to be 110 mg/kg.
As for `CC(=O)N(C)CCS(=O)(=O)Nc1ccc(Nc2c3ccccc3nc3ccccc23)cc1.Cl`, in series [1], the Rm was found to be 0.05. Besides, the ILS in series [2] amounted to 54%. The Activity in series [3] was found to be 200 mg/kg.
With `CC(=O)NCCCS(=O)(=O)Nc1ccc(Nc2c3ccccc3nc3ccccc23)cc1.Cl`, the Rm in series [1] was -0.01. In series [2], the ILS worked out at 26%. Moreover, the Activity in series [3] was above 500 mg/kg.
Regarding `Cl.O=C1CCS(=O)(=O)N1c1ccc(Nc2c3ccccc3nc3ccccc23)cc1`, in series [1], the Rm is listed as 0.13. Further, the increase in life span (ILS) in series [2] stood at 33%. In addition, in series [3], the Activity is 200 mg/kg.
In turn, `Cl.O=C(O)CCS(=O)(=O)Nc1ccc(Nc2c3ccccc3nc3ccccc23)cc1` had a Rm in series [1] of 0.1. Also, the ILS in series [2] was above 25%. For the same compound, the Activity in series [3] amounted to 350 mg/kg.
